# Reference: ChEMBL document CHEMBL3351600, “Sulfur, selenium and tellurium pseudopeptides: synthesis and biological evaluation” (Bioorg Med Chem, 2014)
# pIC50: −log10 of the molar value.
# What was measured:
# [1] = Growth inhibition of human PC3 cells after 48 hrs; assay type: functional; conditions: PC-3, 48 h
# Method in brief: (§1)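 NCI-60 human tumour cell line panel screen run at the US National Cancer Institute under its standard cytotoxicity protocol. It covers leukaemia, NSCLC, colon, CNS, melanoma, ovarian, renal, prostate and breast lines. An initial single-dose test was followed by five-dose testing with 48 h compound exposure.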
# [2] = Growth inhibition of human Hs 578T cells after 48 hrs; assay type: functional; method in brief: as §1
# A549 = assay: Growth inhibition of human A549/ATCC cells after 48 hrs; assay type: functional; conditions: A549, 48 h; method in brief: as §1
# SNB-75 = assay: Growth inhibition of human SNB75 cells after 48 hrs; assay type: functional; conditions: SNB-75, 48 h
# Method in brief: (§2)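 Run by the NCI 58-cell-line screen under its standard cytotoxicity protocol. Compounds were first tested at a single dose, then at five doses. Cells were exposed to compound for 48 h.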
# NCI-H23 = assay: Growth inhibition of human NCI-H23 cells after 48 hrs; assay type: functional; conditions: NCI-H23, 48 h; method in brief: as §1
# SK-MEL-28 = assay: Growth inhibition of human SK-MEL-28 cells after 48 hrs; assay type: functional; conditions: SK-MEL-28, 48 h; method in brief: as §1
# [3] = Growth inhibition of human SF539 cells after 48 hrs; assay type: functional; conditions: SF-539, 48 h; method in brief: as §1
# [4] = Lipophilicity, log K of the compound by HPLC analysis
# Klebsiella pneumoniae = assay: Antimicrobial activity against Klebsiella pneumoniae assessed as inhibition at 20 ug/6 mm disk after 1 to 2 days by agar diffusion assay; assay type: functional
# Method in brief: (§3)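 Standard agar diffusion: 6-mm paper disks loaded with 20 µg of compound were placed on inoculated plates. Inhibition-zone diameter (mm) was read after 1 and 2 days of growth.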
# MCF7 [5] = assay: Growth inhibition of human MCF7 cells after 48 hrs; assay type: functional; conditions: MCF7, 48 h; method in brief: as §1
# A498 = assay: Growth inhibition of human A498 cells after 48 hrs; assay type: functional; conditions: A498, 48 h; method in brief: as §1
# [6] = Growth inhibition of human HOP92 cells after 48 hrs; assay type: functional; conditions: HOP-92, 48 h; method in brief: as §1
# IGROV-1 = assay: Growth inhibition of human IGROV1 cells after 48 hrs; assay type: functional; conditions: IGROV-1, 48 h; method in brief: as §1
# [7] = Growth inhibition of human MOLT4 cells after 48 hrs; assay type: functional; conditions: MOLT-4, 48 h; method in brief: as §1
# [8] = Growth inhibition of human BT549 cells after 48 hrs; assay type: functional; conditions: BT-549, 48 h; method in brief: as §1
# Escherichia coli = assay: Antimicrobial activity against Escherichia coli tolC assessed as inhibition at 20 ug/6 mm disk after 1 to 2 days by agar diffusion assay; assay type: functional; method in brief: as §3
# [9] = Growth inhibition of human OVCAR8 cells after 48 hrs; assay type: functional; conditions: OVCAR-8, 48 h; method in brief: as §1
# U-251 = assay: Growth inhibition of human U251 cells after 48 hrs; assay type: functional; conditions: U-251, 48 h; method in brief: as §2
# NCI-H522 = assay: Growth inhibition of human NCI-H522 cells after 48 hrs; assay type: functional; conditions: NCI-H522, 48 h; method in brief: as §1
# [10] = Cytotoxicity against human fibroblasts assessed as cell viability after 24 hrs incubation by MTT assay; assay type: cell-based; conditions: Fibroblast
# Method in brief: (§4)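 Cell lines came from DSMZ; primary human fibroblasts served as non-cancer controls. Cells were grown in medium with 10% FCS, seeded at 50,000 cells/ml, and grown 2 days at 37 °C, 10% CO2. Serial dilutions were then added for 24 h. MTT (final 0.5 mg/ml) was added for 2 h. Formazan was pelleted, PBS-washed, dissolved in isopropanol/0.4% HCl and read at 590 nm. Two parallel experiments were run. IC50 was taken as the concentration giving 50% of untreated-control absorbance.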
# Saccharomyces cerevisiae = assay: Antimicrobial activity against Saccharomyces cerevisiae assessed as inhibition at 20 ug/6 mm disk after 1 to 2 days by agar diffusion assay; assay type: functional; method in brief: as §3
# MCF7 [11] = assay: Cytotoxicity against human MCF7 cells assessed as cell viability after 24 hrs incubation by MTT assay; assay type: functional, cell-based; conditions: MCF7, 24 h; method in brief: as §4
# [12] = Growth inhibition of human OVCAR4 cells after 48 hrs; assay type: functional; conditions: OVCAR-4, 48 h; method in brief: as §1
# HL-60(TB) = assay: Growth inhibition of human HL-60(TB) cells after 48 hrs; assay type: functional; conditions: HL-60, 48 h; method in brief: as §1
# Mycolicibacterium phlei = assay: Antimicrobial activity against Mycobacterium phlei assessed as inhibition at 20 ug/6 mm disk after 1 to 2 days by agar diffusion assay; assay type: functional; method in brief: as §3
# [13] = Growth inhibition of human HCT116 cells after 48 hrs; assay type: functional; conditions: HCT-116, 48 h; method in brief: as §1
# [14] = Growth inhibition of human LOXIMVI cells after 48 hrs; assay type: functional; conditions: LOX IMVI; method in brief: as §1
# [15] = Growth inhibition of human UACC62 cells after 48 hrs; assay type: functional; conditions: UACC-62, 48 h; method in brief: as §2
# SNB-19 = assay: Growth inhibition of human SNB19 cells after 48 hrs; assay type: functional; conditions: SNB-19, 48 h; method in brief: as §2
# Staphylococcus aureus = assay: Antimicrobial activity against Staphylococcus aureus assessed as inhibition at 20 ug/6 mm disk after 1 to 2 days by agar diffusion assay; assay type: functional; method in brief: as §3
# 786-0 = assay: Growth inhibition of human 786-0 cells after 48 hrs; assay type: functional; conditions: 786-0, 48 h; method in brief: as §1
# SK-MEL-5 = assay: Growth inhibition of human SK-MEL-5 cells after 48 hrs; assay type: functional; conditions: SK-MEL-5, 48 h; method in brief: as §2
# [16] = read-out: pLC50 (the source's name) (converted)
smiles,measurement,setting,value
COc1ccc(N(CC(=O)NCCC[Te]c2ccccc2)C(=O)c2ccccc2)cc1,GI50,[1],2.69 µM
same,LC50,[1],> 100 µM
same,TGI,[1]; read-out: pTGI (converted),12.6 µM
same,LC50,[2],> 100 µM
same,GI50,A549,0.38 µM
same,CC50,A549; [16],17.8 µM
same,TGI,A549; read-out: pTGI (converted),2.14 µM
same,GI50,SNB-75,2.57 µM
same,CC50,SNB-75; [16],39.8 µM
same,TGI,SNB-75; read-out: pTGI (converted),9.55 µM
same,GI50,NCI-H23,3.16 µM
same,CC50,NCI-H23; [16],> 100 µM
same,TGI,NCI-H23; read-out: pTGI (converted),9.33 µM
same,GI50,SK-MEL-28,4.17 µM
same,CC50,SK-MEL-28; [16],45.7 µM
same,TGI,SK-MEL-28; read-out: pTGI (converted),15.5 µM
same,GI50,[3],2.29 µM
same,CC50,[3]; [16],28.8 µM
same,TGI,[3]; read-out: pTGI (converted),6.03 µM
same,log K,[4],-0.65
same,diameter of the inhibition zone (DIZ),Klebsiella pneumoniae,12 mm
same,GI50,MCF7 [5],3.16 µM
same,LC50 (concentration killing 50% of cells),MCF7 [5],75.9 µM
same,TGI,MCF7 [5]; read-out: pTGI (converted),10.7 µM
same,GI50,A498,2.19 µM
same,LC50,A498,25.1 µM
same,TGI,A498; read-out: pTGI (converted),5.37 µM
same,GI50,[6],4.07 µM
same,CC50,[6]; [16],69.2 µM
same,TGI,[6]; read-out: pTGI (converted),10 µM
same,GI50,IGROV-1,2.88 µM
same,CC50,IGROV-1; [16],55 µM
same,TGI,IGROV-1; read-out: pTGI (converted),8.32 µM
same,GI50,[7],3.55 µM
same,CC50,[7]; [16],> 100 µM
same,TGI,[7]; read-out: pTGI (converted),16.6 µM
same,GI50,[8],2.4 µM
same,LC50 (concentration killing 50% of cells),[8],> 100 µM
same,TGI,[8]; read-out: pTGI (converted),8.71 µM
same,diameter of the inhibition zone (DIZ),Escherichia coli,11 mm
same,GI50,[9],3.02 µM
same,LC50,[9],> 100 µM
same,TGI,[9]; read-out: pTGI (converted),8.13 µM
same,GI50,U-251,2.82 µM
same,CC50,U-251; [16],74.1 µM
same,TGI,U-251; read-out: pTGI (converted),9.33 µM
same,GI50,NCI-H522,3.09 µM
same,CC50,NCI-H522; [16],53.7 µM
same,TGI,NCI-H522; read-out: pTGI (converted),8.71 µM
same,pIC50,[10],5.12
same,diameter of the inhibition zone (DIZ),Saccharomyces cerevisiae,0 mm
same,pIC50,MCF7 [11],4.57
same,GI50,[12],12 µM
same,LC50,[12],53.7 µM
same,TGI,[12]; read-out: pTGI (converted),25.1 µM
same,GI50,HL-60(TB),2.14 µM
same,CC50,HL-60(TB); [16],> 100 µM
same,TGI,HL-60(TB); read-out: pTGI (converted),5.75 µM
same,diameter of the inhibition zone (DIZ),Mycolicibacterium phlei,17 mm
same,GI50,[13],2.57 µM
same,CC50,[13]; [16],44.7 µM
same,TGI,[13]; read-out: pTGI (converted),10.2 µM
same,GI50,[14],3.72 µM
same,LC50,[14],100 µM
same,TGI,[14]; read-out: pTGI (converted),14.1 µM
same,GI50,[15],2.51 µM
same,CC50,[15]; [16],43.7 µM
same,TGI,[15]; read-out: pTGI (converted),7.59 µM
same,GI50,SNB-19,4.07 µM
same,CC50,SNB-19; [16],> 100 µM
same,TGI,SNB-19; read-out: pTGI (converted),58.9 µM
same,diameter of the inhibition zone (DIZ),Staphylococcus aureus,12 mm
same,GI50,786-0,5.13 µM
same,LC50,786-0,64.6 µM
same,TGI,786-0; read-out: pTGI (converted),19.5 µM
same,GI50,SK-MEL-5,2.4 µM
same,CC50,SK-MEL-5; [16],24.5 µM
same,TGI,SK-MEL-5; read-out: pTGI (converted),6.03 µM
